# Laboratory results: ChEMBL document CHEMBL1132437, “Synthesis and antimicrobial activity of 4H-4-oxoquinolizine derivatives: consequences of structural modification at the C-8 position” (1999)
# Columns and labels:
# Assay type in all cases: functional
# Pseudomonas aeruginosa [1] = assay: In vivo efficacy against Pseudomonas aeruginosa 5007 in mouse protection test after subcutaneous administration; conditions: Pseudomonas aeruginosa, sc; read-out: ED50
# Summary of the method: (§1)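 Mouse protection model: mice infected intravenously with 100-fold LD50 of the organism. Compound given by subcutaneous injection or oral gavage at 1 and 5 h after infection, over a dose range. Deaths tracked for 7 days post-inoculation. ED50 is the dose giving 50% survival of treated mice over the trial.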
# Staphylococcus aureus = assay: In vivo efficacy against Staphylococcus aureus NCTC 10649M in mouse protection test after p.o. administration.; summary of the method: as §1
# Mus musculus [2] = assay: In vivo efficacy against Staphylococcus aureus NCTC 10649M in mouse protection test after sub cutaneous administration; summary of the method: as §1
# Streptococcus pneumoniae = assay: In vivo efficacy against Streptococcus pneumoniae ATCC 6303 in mouse protection test after s.c. administration.; summary of the method: as §1
# Mus musculus [3] = assay: In vivo efficacy against Streptococcus pneumoniae ATCC 6303 in mouse protection test […].; summary of the method: as §1
# Escherichia coli [4] = assay: In vivo efficacy against Escherichia coli JUHL in mouse protection test after p.o. administration.; summary of the method: as §1
# Escherichia coli [5] = assay: In vivo efficacy against Escherichia coli JUHL in mouse protection test after subcutaneous administration; summary of the method: as §1
# Pseudomonas aeruginosa [6] = assay: In vivo efficacy against Pseudomonas aeruginosa 5007 in mouse protection test after administration by oral gavage; conditions: Pseudomonas aeruginosa, po; read-out: ED50; summary of the method: as §1
smiles,measurement,setting,value
"Cc1c(N2CC[C@H](C)C(N)C2)c(F)cn2c(=O)c(C(=O)O)cc(C3CC3)c12 (single isomer, unassigned)",ED50,Pseudomonas aeruginosa [1],> 32 mg/kg
same,ED50,Staphylococcus aureus,6.3 mg/kg
same,ED50,Mus musculus [2],1.2 mg/kg
same,ED50,Streptococcus pneumoniae,8 mg/kg
same,ED50,Mus musculus [3],5.2 mg/kg
same,ED50,Escherichia coli [4],12.5 mg/kg
same,ED50,Escherichia coli [5],2 mg/kg
same,ED50,Pseudomonas aeruginosa [6],> 50 mg/kg
